Measles CPE: protection of cells from measles virus; Measles virus-infected cells, CPE protection, absorbance; protection (pct of control), % at 4 µM; hit rate 1.5% among 140,000; AID 841; in the data active = protection mostly above about 24%, no sharp cut-off; inactive = mostly below about 26%
NPY-Y2 PAM-ag: potentiates or activates human NPY-Y2 receptor; AID 1359; hit rate 0.45% among 220,000; cells expressing NPY-Y2, potentiator/agonist read-out; activation, % at 3.6 µM; P49146; in the data active = activation above about 27%;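 note: cells stimulated with NPY near EC25 plus isoproterenol at EC100; 0% = vehicle plus submaximal agonist and 100% = vehicle plus saturating agonist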
NPY-Y1 PAM-ag: human NPY-Y1 potentiation or agonism, primary screen. P25929. AID 1304. NPY-Y1 expressing cells, potentiator/agonist activation. activation, % at 3.6 µM. hit rate 0.37% among 220,000; in the data active = activation above about 33%, passing the limit was not always enough;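 note: cells stimulated with NPY at EC10 then isoproterenol at EC100; 0% = low agonist plus stimulus and 100% = saturating agonist plus stimulus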
Target sequence (P25929 whole entry, looked up): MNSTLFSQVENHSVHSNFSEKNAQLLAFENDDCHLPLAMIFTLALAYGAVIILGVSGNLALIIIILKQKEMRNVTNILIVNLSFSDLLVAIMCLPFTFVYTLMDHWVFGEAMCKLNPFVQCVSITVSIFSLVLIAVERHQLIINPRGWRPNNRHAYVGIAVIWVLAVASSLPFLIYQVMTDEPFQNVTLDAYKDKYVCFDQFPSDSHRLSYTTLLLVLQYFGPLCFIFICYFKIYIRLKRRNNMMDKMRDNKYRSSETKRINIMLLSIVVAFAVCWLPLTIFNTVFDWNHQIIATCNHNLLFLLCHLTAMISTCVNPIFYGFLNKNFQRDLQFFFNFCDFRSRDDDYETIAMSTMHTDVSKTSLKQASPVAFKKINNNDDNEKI
Mdm2 ligase inh: Mdm2 E3 ligase (human) inhibition; signal enhancement, % at 5 µM; hit rate 0.11% among 210,000; cell-based MDM2 ubiquitination luciferase reporter, 2 h; 0 = plate control, 100 = twice control, blank-subtracted; Q00987; AID 1230;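 active = signal enhancement of 30% or more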;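 note: luminescence tracks abundance of the self-degrading MDM2-luciferase fusion protein; higher signal means inhibition of MDM2 E3 ligase activity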
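Material: Stable MDM2–luciferase fusion reporter cells | Amount: 2000 cells seeded into each well | Dosing: One concentration, 5 µM, with 0.2% DMSO | Incubation: 4 h cell settling then 2 h compound exposure, 37 °C | Measured by: Luciferase luminescence | Read-out basis: % enhancement relative to plate controls after blank subtraction | Benchmarks: Control and blank well means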
NPY-Y1 antag: blocks the human neuropeptide Y Y1 receptor | hit rate 1% among 200,000 | inhibition, % at 3.6 µM | HEK293-CNG Y1 cells, membrane potential fluorescence; NPY at EC95, then isoproterenol;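 active = inhibition above the campaign mean inhibition of all tested compounds plus 3 SD, cut at about 20% in these data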;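 note: 0% = DMSO wells given NPY plus isoproterenol and 100% = isoproterenol alone without NPY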
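Test system: HEK293 cells co-expressing NPY Y1 receptor and cyclic-nucleotide gated channel; Also added: NPY (25 nM), isoproterenol (1 µM), Ro 20-1724 (25 µM); Compound dosing: one concentration, 3.6 µM, in 0.4% DMSO; Timing: dye 3 h, compound 60 min room temperature, stimulation 45 min; Technique: Membrane-potential fluorescent dye readout.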
NPY-Y2 antag: NPY-Y2 (human) receptor antagonism; P49146; NPY-Y2 expressing cells, antagonist mode; inhibition, % at 2.7 µM; hit rate 0.99% among 140,000; AID 793;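 note: 0% = vehicle with agonist challenge and 100% = reference antagonist with challenge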
NPY1 antag conf: confirmation of human neuropeptide Y receptor Y1 antagonists. shares compounds with NPY-Y1 antag. HEK293-CNG NPY-Y1, membrane potential fluorescence, cAMP; NPY challenge against isoproterenol-raised cAMP. inhibition, % at 3.6 µM. hit rate 21% among 1,200; in the data active = inhibition above about 20%;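 note: 0% = vehicle with agonist plus stimulus and 100% = stimulus alone without agonist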
NPY2 antag ctr: human NPY-Y2 antagonism in NPY-Y1 counter-screen. shares compounds with NPY-Y1 antag. HEK293 NPY-Y2 CNG membrane potential fluorescence; cells given NPY, then isoproterenol. inhibition, % at 3.6 µM. hit rate 28% among 1,200. AID 1255;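 note: 0% = DMSO with agonist challenge and 100% = reference antagonist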
* = called active by the depositor; / = not tested or not shown. This is a sample that favours compounds with a hit; in the whole collection about 2.8% have one here. Cut-off read from the data, not from the text of the source, unless noted: active = inhibition above about 17%; inactive = the rest.

SMILES	Measles CPE	NPY-Y2 PAM-ag	NPY-Y1 PAM-ag	Mdm2 ligase inh	NPY-Y1 antag	NPY-Y2 antag	NPY1 antag conf	NPY2 antag ctr
Cc1cc(C)cc(NC(=S)/C(=C(\[O-])c2ccc(Cl)cc2Cl)[n+]2ccccc2)c1	/	-8.3	-22.2	-4.9	16.5	/	/	/
COc1ccccc1NC(=O)COC(=O)/C=C/c1ccc2c(c1)OCO2	/	-48.8	-29.1	-17.0	26.8*	/	11.2	7.1
CCN(c1cccc(C(F)(F)F)c1)S(=O)(=O)c1ccc2c(c1)CCN2C(=O)C1CC1	21.6	-7.6	-49.6	-7.2	23.7*	13.8	14.1	13.2
Cc1ccc(Cc2cnc(N3C(=N)SC(C)C3=O)s2)cc1 (stereo unspecified)	/	-35.0	-26.2	1.4	25.6*	/	11.6	11.7
O=C1OC(c2ccco2)=N/C1=C\c1ccc(-c2cccc(C(F)(F)F)c2)o1	27.5	-6.6	-0.7	2.7	0.4	5.9	/	/
O=C(CN1C(=O)NC2(CCCC2)C1=O)N1CCc2ccccc2C1	/	19.1	1.5	-7.0	-3.0	/	/	/
COc1ccc(Nc2ccc(C(=O)O)cc2[N+](=O)[O-])cc1	17.3	2.8	-20.6	-3.0	22.3*	6.0	3.9	9.0
O=C(Nc1ccccc1Oc1ccccc1)c1ccccc1F	28.5	-7.8	-22.6	-13.7	5.6	4.7	/	/
N/C(CC(=O)NC1CCCCC1)=N\OCC(=O)Nc1ccc(Cl)c(Cl)c1	/	-11.3	19.9	/	/	/	/	/
CCN(CC)CCOC(=O)/C=C/c1ccccc1OC	8.2	9.9	15.5	-9.0	21.1*	1.4	-0.7	2.5
COc1ccc(F)cc1S(=O)(=O)N1CCC(C(N)=O)CC1	2.4	-4.9	4.4	-11.9	1.8	1.4	/	/
O=C(c1ccco1)N1CCN(C(c2ccc(Cl)cc2)c2nnnn2Cc2ccccc2)CC1 (stereo unspecified)	18.0	4.1	-21.7	11.7	21.1*	0.1	0.0	1.2
COCCCNc1nc(SCc2ccccc2)nc2sc3c(c12)CCC3	8.1	-22.8	-70.6	-7.3	21.1*	2.0	29.8*	46.1*
CNCCCOc1cccc(Oc2ccccc2)c1	/	-13.7	-8.5	-19.6	23.2*	/	6.5	12.5
CCOc1ncccc1C(=O)N1CCN(c2cccc(C)c2C)CC1	/	-22.5	-17.5	-1.5	24.1*	/	8.6	9.8
Cn1c(-c2ccc(F)cc2)cnc1NCc1cc2c(cc1[N+](=O)[O-])OCO2	7.5	8.8	0.4	-9.1	7.0	6.4	/	/
COC(=O)c1ccc(COC(=O)CNC(=O)c2ccco2)cc1	3.4	-4.2	-0.4	-2.8	9.2	2.5	/	/
O=C(NC1CCCC1)C(c1ccccc1F)N(C(=O)Cc1cccs1)c1ccc2c(c1)OCCO2 (stereo unspecified)	7.8	5.0	-7.5	-5.2	20.5*	7.6	10.2	7.5
CN(C)C(=O)C1C2NC(=S)N(c3ccccc3)C1(C)Oc1ccccc12 (stereo unspecified)	/	1.4	1.7	-15.1	-0.6	/	/	/
O=C(COC(=O)CSc1ccc2ccccc2c1Br)NC1CC1	/	-30.9	-38.4	-25.6	25.1*	/	14.6	11.8
C=CCSc1nc2ccccc2n1C(=O)/C=C/c1ccc(OC)c(OC)c1	3.2	0.1	0.2	4.9	-2.8	0.4	/	/
COc1ccc(C(C)(C)C)cc1S(=O)(=O)N1CCC(C(N)=O)CC1	23.2	-4.3	-3.6	1.9	23.1*	-1.4	0.4	0.2
Cc1ccc(NC(=S)NNC(=S)Nc2ccc(C)cc2C)cc1	/	-40.7	-3.1	-18.9	22.0*	/	10.2	17.1*
COc1ccccc1CN1C[C@@H]2C[C@@H](C3=Cc4cc(Cl)ccc4OC3)N3CCC[C@@]23C1=O	/	-19.2	-17.6	-10.3	24.3*	/	18.8	12.8
